From ChEMBL document CHEMBL3085739, “Design, synthesis, and biological evaluation of 2-oxo-3,4-dihydropyrimido[4,5-d]pyrimidinyl derivatives as new irreversible epidermal growth factor receptor inhibitors with improved pharmacokinetic properties” (J Med Chem, 2013)
The source made the active and inactive calls. No cut-off for these calls is given here.

Columns and labels:
Mus musculus = test: Toxicity in SCID nude mouse xenografted with human NCI-H1975 cells assessed as body weight loss at 10 to 30 mg/kg, po qd after 14 days relative to vehicle-treated control; type: organism-based; parameters: dose 10-30 mg/kg, route oral; conditions: in vivo, 336 h
In short: (§1)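 SCID mice (6 weeks) were given H1975 cells subcutaneously in the right flank at 2 × 10^6 per mouse. At 200−300 mm3, n = 5 per group were randomized to daily oral vehicle or compound at 10 or 30 mg/kg for 14 days. Vehicle: 1% DMSO, 5% EtOH, 15% castor oil, 79% H2O. Tumors (W²·L/2) and body weight were measured every other day; TGI was calculated against vehicle controls.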

NCI-H1975 [1] = test: Antitumor activity against human NCI-H1975 cells xenografted in SCID nude mouse assessed as tumor growth inhibition at 30 mg/kg, po qd after 14 days; type: functional; conditions: NCI-H1975, 336 h, read-out: TGI; in short: as §1
NCI-H1975 [2] = test: Antitumor activity against human NCI-H1975 cells xenografted in po dosed SCID nude mouse assessed as tumor growth inhibition administered qd after 14 days; type: functional, organism-based; in short: as §1
[3] = Antiproliferative activity against human HCC827 cells expressing EGFR E746 to A750 deletion mutant after 72 hrs by MTS assay; type: functional, cell-based; conditions: HCC827, 72 h
In short: (§2)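 MTS proliferation assay: cells exposed to compound for 72 h at six concentrations (0.1 nM to 10 μM), each concentration run six times. Cell number per line set to give an absorbance of 0.5–1.2 at […]. IC50 from a nonlinear sigmoidal dose–response fit. Values are means of at least three independent experiments.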

[4] = Antiproliferative activity against human HL7702 cells after 72 hrs by MTS assay; type: cell-based; conditions: L02, 72 h
[5] = Antiproliferative activity against human 95-D cells expressing wild-type EGFR after 72 hrs by MTS assay; type: cell-based; in short: as §2
[6] = biological target: Proto-oncogene tyrosine-protein kinase Src (Homo sapiens) (UniProt P12931); test: Binding affinity to SRC (unknown origin)
Proto-oncogene tyrosine-protein kinase Src (Homo sapiens), sequence (P12931 2-536 limits assumed): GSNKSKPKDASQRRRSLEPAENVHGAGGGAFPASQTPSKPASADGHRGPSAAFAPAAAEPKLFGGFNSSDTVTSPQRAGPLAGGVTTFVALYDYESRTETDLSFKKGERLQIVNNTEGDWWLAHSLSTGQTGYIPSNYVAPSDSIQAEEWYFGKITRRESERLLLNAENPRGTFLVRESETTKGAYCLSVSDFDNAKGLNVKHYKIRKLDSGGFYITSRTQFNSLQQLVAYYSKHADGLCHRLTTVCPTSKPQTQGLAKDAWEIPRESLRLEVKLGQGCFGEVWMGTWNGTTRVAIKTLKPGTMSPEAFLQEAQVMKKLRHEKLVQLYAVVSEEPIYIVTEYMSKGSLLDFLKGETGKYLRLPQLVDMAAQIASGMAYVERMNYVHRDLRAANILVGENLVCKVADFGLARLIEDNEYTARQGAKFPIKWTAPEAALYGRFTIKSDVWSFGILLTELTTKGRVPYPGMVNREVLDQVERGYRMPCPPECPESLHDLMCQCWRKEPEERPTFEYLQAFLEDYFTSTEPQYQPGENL

[7] = biological target: Platelet-derived growth factor receptor beta (Homo sapiens) (UniProt P09619); test: Binding affinity to PDGFRbeta (unknown origin)
Platelet-derived growth factor receptor beta (Homo sapiens), sequence (P09619 whole entry): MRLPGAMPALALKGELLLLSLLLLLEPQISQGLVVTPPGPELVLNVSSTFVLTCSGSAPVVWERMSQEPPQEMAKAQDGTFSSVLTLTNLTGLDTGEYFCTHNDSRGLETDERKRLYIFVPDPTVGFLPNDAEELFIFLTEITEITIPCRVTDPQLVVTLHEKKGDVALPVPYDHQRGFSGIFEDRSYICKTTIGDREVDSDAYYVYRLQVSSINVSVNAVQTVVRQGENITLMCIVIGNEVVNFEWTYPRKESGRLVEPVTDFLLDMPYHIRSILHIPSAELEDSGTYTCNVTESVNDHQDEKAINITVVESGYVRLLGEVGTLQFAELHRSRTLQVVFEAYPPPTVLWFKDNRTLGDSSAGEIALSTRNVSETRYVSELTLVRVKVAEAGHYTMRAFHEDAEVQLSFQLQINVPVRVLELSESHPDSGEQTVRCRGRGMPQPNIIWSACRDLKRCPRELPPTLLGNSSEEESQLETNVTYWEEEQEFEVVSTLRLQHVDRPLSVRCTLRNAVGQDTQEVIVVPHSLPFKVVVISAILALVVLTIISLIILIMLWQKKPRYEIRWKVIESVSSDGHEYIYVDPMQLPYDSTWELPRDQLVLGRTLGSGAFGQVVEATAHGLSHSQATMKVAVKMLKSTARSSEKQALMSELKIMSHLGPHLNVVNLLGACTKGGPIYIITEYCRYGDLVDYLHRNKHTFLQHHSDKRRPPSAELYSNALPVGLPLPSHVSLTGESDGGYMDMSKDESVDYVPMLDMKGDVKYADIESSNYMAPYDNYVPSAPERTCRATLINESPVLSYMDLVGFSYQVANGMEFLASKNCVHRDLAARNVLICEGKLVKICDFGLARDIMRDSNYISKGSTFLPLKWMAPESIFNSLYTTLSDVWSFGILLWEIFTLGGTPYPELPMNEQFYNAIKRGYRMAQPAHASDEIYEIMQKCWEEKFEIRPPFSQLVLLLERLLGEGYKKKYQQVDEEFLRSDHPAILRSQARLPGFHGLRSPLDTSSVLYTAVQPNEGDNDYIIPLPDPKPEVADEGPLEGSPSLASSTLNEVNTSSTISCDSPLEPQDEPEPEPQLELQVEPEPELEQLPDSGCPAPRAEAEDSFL

[8] = biological target: T1, Dual specificity mitogen-activated protein kinase kinase 5 (Homo sapiens) (UniProt Q13163); test: Binding affinity to MEK5 (unknown origin)
T1 sequence (whole entry): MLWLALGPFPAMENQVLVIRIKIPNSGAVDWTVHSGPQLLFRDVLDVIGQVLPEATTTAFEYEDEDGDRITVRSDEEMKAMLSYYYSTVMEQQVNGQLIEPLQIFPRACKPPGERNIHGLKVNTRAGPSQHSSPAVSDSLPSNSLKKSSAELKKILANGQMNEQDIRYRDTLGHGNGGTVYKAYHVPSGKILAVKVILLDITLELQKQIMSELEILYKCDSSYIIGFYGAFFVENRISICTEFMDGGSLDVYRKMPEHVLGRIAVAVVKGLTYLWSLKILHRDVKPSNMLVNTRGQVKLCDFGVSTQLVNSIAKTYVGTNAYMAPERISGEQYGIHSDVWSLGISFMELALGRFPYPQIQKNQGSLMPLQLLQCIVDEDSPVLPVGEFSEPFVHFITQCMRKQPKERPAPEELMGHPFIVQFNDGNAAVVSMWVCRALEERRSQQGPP

[9] = biological target: Mast/stem cell growth factor receptor Kit (Homo sapiens) (UniProt P10721); test: Binding affinity to KIT (unknown origin)
Mast/stem cell growth factor receptor Kit (Homo sapiens), sequence (P10721 whole entry, the tested form may be a part): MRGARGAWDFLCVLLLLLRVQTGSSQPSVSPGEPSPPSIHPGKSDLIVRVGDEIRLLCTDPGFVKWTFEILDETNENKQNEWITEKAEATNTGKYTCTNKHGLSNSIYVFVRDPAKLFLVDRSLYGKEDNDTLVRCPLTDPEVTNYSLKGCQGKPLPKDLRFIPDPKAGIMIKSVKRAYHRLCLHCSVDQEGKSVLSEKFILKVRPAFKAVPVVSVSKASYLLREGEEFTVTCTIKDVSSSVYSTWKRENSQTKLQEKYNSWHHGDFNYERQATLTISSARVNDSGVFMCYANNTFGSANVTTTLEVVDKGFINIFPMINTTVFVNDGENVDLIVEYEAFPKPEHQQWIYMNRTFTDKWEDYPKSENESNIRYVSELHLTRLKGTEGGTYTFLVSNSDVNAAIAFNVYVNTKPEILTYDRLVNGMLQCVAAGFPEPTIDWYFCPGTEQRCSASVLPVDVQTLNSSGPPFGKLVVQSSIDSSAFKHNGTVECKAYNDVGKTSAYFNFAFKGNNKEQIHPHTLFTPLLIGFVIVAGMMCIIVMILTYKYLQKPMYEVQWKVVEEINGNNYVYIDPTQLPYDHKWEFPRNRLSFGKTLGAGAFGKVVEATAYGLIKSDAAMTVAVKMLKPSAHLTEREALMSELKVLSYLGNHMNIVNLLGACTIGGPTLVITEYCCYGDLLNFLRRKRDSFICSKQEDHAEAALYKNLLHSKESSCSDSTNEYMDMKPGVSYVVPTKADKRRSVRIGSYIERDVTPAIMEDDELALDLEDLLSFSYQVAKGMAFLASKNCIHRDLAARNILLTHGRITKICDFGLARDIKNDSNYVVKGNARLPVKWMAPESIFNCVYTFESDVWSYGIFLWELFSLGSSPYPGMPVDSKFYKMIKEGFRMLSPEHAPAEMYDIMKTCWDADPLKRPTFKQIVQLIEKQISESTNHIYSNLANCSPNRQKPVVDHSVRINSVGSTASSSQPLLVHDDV

[10] = biological target: Epithelial discoidin domain-containing receptor 1 (Homo sapiens) (UniProt Q08345); test: Binding affinity to DDR1 (unknown origin)
Epithelial discoidin domain-containing receptor 1 (Homo sapiens), sequence (Q08345 whole entry, the tested form may be a part): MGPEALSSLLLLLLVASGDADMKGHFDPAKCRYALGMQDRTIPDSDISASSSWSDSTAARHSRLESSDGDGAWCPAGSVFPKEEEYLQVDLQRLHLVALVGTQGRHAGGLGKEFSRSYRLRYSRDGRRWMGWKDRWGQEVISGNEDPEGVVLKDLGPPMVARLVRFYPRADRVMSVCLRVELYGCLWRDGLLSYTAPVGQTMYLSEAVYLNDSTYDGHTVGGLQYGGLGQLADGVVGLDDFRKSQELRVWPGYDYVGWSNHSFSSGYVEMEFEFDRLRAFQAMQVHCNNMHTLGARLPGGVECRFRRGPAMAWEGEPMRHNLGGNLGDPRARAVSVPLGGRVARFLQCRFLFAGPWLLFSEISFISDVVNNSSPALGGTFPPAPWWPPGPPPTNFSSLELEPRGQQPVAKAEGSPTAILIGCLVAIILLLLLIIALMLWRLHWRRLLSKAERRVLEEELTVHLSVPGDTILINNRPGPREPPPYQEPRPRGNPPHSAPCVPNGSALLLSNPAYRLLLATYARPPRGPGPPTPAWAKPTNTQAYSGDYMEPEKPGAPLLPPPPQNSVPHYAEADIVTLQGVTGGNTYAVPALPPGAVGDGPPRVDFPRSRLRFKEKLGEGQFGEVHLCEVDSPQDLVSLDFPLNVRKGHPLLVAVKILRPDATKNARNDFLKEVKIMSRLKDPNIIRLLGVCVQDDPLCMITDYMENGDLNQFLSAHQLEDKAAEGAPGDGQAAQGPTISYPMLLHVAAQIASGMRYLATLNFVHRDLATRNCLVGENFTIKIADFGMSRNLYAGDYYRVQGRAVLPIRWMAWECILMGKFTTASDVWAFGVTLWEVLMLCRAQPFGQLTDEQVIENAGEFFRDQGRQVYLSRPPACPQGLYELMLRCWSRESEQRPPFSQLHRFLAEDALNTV

[11] = biological target: Tyrosine-protein kinase Blk (Homo sapiens) (UniProt P51451); test: Binding affinity to BLK (unknown origin)
[12] = biological target: Epidermal growth factor receptor (Homo sapiens, UniProt P00533, L858R/T790M); test: Binding affinity to EGFR L858R/T790M double mutant (unknown origin)
Epidermal growth factor receptor, sequence (P00533 25-1210 T790M/L858R limits assumed): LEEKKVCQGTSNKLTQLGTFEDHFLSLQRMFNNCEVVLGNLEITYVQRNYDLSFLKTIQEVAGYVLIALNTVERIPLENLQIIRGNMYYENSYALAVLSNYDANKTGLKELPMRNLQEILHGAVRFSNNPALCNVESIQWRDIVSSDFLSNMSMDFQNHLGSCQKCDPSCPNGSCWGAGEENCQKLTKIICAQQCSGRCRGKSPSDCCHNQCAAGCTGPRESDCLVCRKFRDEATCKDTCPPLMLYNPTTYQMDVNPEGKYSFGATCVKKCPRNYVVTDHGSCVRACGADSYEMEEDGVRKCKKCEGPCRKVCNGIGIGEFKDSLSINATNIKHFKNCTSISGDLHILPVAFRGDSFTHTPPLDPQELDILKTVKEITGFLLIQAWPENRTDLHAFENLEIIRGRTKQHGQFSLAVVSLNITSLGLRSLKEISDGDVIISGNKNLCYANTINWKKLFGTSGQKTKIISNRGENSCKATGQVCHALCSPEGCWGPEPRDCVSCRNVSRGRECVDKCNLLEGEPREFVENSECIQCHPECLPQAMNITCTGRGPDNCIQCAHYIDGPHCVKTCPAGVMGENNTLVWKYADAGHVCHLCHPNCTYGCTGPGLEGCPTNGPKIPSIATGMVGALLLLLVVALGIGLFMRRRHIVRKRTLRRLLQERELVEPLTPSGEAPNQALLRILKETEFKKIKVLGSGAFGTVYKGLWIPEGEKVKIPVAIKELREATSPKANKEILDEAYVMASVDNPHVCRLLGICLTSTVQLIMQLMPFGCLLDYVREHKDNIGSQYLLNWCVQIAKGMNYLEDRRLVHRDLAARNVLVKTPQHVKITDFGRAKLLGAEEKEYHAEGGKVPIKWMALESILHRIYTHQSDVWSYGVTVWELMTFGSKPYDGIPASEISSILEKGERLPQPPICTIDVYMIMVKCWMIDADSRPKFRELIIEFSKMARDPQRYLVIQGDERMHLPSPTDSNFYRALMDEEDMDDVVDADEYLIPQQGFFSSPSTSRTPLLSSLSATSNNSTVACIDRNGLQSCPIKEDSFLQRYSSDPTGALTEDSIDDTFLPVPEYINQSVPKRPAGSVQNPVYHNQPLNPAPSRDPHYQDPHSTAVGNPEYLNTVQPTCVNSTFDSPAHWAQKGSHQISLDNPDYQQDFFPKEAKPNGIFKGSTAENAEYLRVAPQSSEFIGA

NCI-H1975 [13] = test: Effect on GADPH protein level in human NCI-H1975 cells at 3 to 330 nM after 2 hrs by Western blotting analysis; type: functional, cell-based
NCI-H1975 [14] = test: Effect on ERK protein level in human NCI-H1975 cells at 3 to 330 nM after 2 hrs by Western blotting analysis; type: functional, cell-based
In short: (§3)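 H1975 cells were grown 24 h, then treated for 2 h with DMSO or 3–330 nM compound. Lysates were sonicated, run on SDS-PAGE, blotted to PVDF, blocked in 5% BSA/TBST, and probed for phospho/total EGFR (pY1068), Akt and Erk1/2 (pT202/pY204) with peroxidase secondary antibodies. Blots are representative of three experiments.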

NCI-H1975 [15] = test: Effect on AKT protein level in human NCI-H1975 cells at 3 to 330 nM after 2 hrs by Western blotting analysis; type: functional, cell-based; in short: as §3
NCI-H1975 [16] = test: Effect on EGFR protein level in human NCI-H1975 cells at 3 to 330 nM after 2 hrs by Western blotting analysis; type: functional, cell-based; in short: as §3
[17] = Oral bioavailability in Sprague-Dawley rat at 25 mg/kg by LC/MS analysis; type: ADME, organism-based; conditions: in vivo
In short: (§4)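 Male Sprague-Dawley rats (180−220 g), n = 4 per route, single iv dose 5 mg/kg or oral gavage 25 mg/kg. Vehicle was 2% DMSO, 4% EtOH, 4% castor oil, 90% H2O. Orbital sinus blood was taken from 2 min to 72 h into heparinized tubes. Plasma levels were measured by LC/MS with propranolol internal standard and analysed by pharmacokinetic modelling.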

[18] = AUC (0 to infinity) in Sprague-Dawley rat at 25 mg/kg, po by LC/MS analysis; type: ADME, organism-based; parameters: dose 25 mg/kg, route oral, time infinity; conditions: plasma; in short: as §4
[19] = AUC (0 to infinity) in Sprague-Dawley rat at 5 mg/kg, iv by LC/MS analysis; type: ADME, organism-based; parameters: time infinity, dose 5 mg/kg, route intravenous; conditions: plasma; in short: as §4
[20] = Cmax in Sprague-Dawley rat at 25 mg/kg, po by LC/MS analysis; type: ADME, organism-based; parameters: dose 25 mg/kg, route oral; conditions: in vivo; in short: as §4
[21] = Cmax in Sprague-Dawley rat at 5 mg/kg, iv by LC/MS analysis; type: ADME, organism-based; parameters: dose 5 mg/kg, route intravenous; conditions: in vivo; in short: as §4
[22] = system: Epidermal growth factor receptor (Homo sapiens), P00533 [L858R,T790M]; conditions: NCI-H1975, 33 nM

In the case of C=CC(=O)N1CC[C@H](N2C(=O)N(c3ccccc3)Cc3cnc(Nc4ccc(N5CCN(C)CC5)c(C)c4)nc32)C1, the Activity (Mus musculus) is reported as < 5%, the inhibition in vivo at 30 mg/kg (NCI-H1975 [1]) is reported as 56.8% and the TGI (NCI-H1975 [2]) is reported as “Dose-dependent effect”. The IC50 [3] was 5 nM, the IC50 [4] was > 10000 nM and the IC50 [5] was 4000 nM. The Activity [6] was “Active”, the Activity [7] was “Active” and the Activity [8] was “Active”. The Activity [9] was “Active”, the Activity [10] was “Active” and the Activity [11] was “Active”. The Kd [12] was 1.4 nM, the Activity (NCI-H1975 [13]) was “inactive” and the Activity (NCI-H1975 [14]) was “inactive”. For the same compound, the Activity (NCI-H1975 [15]) was “inactive”, the Activity (NCI-H1975 [16]) was “inactive” and the bioavailability [17] was 30%. The AUC(0-inf) [18] was 2490 ng·h/mL, the AUC(0-inf) [19] was 1640 ng·h/mL and the Cmax [20] was 1040 ng/mL. For the same compound, the Cmax [21] was 3980 ng/mL and the inhibition [22] was “Active”.
